Measured values as given in ChEMBL document CHEMBL1148273, “Vancomycin disulfide derivatives as antibacterial agents” (Bioorg Med Chem Lett, 2004).
In brackets after ≈: the same amount, converted by molar mass.

Tests used:
Enterococcus faecalis = test: Minimal inhibitory concentration was evaluated against VanA Fs[…]; type: functional
Rattus norvegicus [1] = test: Compound was evaluated for tissue distribution 24 hours after a 50 mg/kg dose was administered intravenously in rat kidney; type: ADME, organism-based; set-up: dose 50 mg/kg, route intravenous; details: in vivo, iv
How it was run: (§1)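 Male Sprague–Dawley rats were given a single intravenous dose of 50 mg/kg. Tissue or urine levels were determined 24 h after dosing.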

Rattus norvegicus [2] = test: Compound was evaluated for percent dose tissue distribution 24 hours after a 50 mg/kg dose was administered intravenously in liver; type: ADME, organism-based; set-up: dose 50 mg/kg, route intravenous; details: in vivo, iv; how it was run: as §1
Staphylococcus aureus [3] = test: Minimal inhibitory concentration was evaluated against Staphylococcus aureus MSSA (ATCC 13709); type: functional
How it was run: (§2)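 MICs were determined by the NCCLS broth microdilution method. The strain panel included MSSA ATCC 13709, VanA E. faecium KPB-01, VanA E. faecalis MGH-01 and VanB ATCC 51575.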

[4] = Compound was evaluated for tissue distribution 24 hours after a 50 mg/kg dose was administered intravenously in urine; type: ADME, organism-based; set-up: dose 50 mg/kg, route intravenous; details: rat, iv; how it was run: as §1
Enterococcus sp. = test: Minimal inhibitory concentration was evaluated against VanB (ATCC 51575); type: functional, enterococcus strain; how it was run: as §2
Rattus norvegicus [5] = test: Compound was evaluated for percent dimer tissue distribution 24 hours after a 50 mg/kg dose was administered intravenously in urine; type: ADME, organism-based; set-up: dose 50 mg/kg, route intravenous; details: in vivo, iv
How it was run: (§3)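 Male Sprague–Dawley rats were dosed intravenously at 50 mg/kg and urine was sampled 24 h later. The metabolite percentage was calculated from the peak area ratio of the metabolite peak to the parent peak.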

Enterococcus faecium = test: Minimal inhibitory concentration was evaluated against VanA Fm […]; type: functional
Staphylococcus aureus [6] = test: Minimal inhibitory concentration was evaluated against methicillin-resistant Staphylococcus aureus (ATCC 33591); type: functional
How it was run: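 NCCLS broth microdilution susceptibility test, in vitro, against the MRSA strain ATCC 33591 as part of a Gram-positive panel with MSSA and vancomycin-resistant enterococci. Read-out is the minimal inhibitory concentration.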

Rattus norvegicus [7] = test: Compound was evaluated for percent thiol tissue distribution 24 hours after a 50 mg/kg dose was administered intravenously in urine; type: ADME, organism-based; set-up: dose 50 mg/kg, route intravenous; details: in vivo, iv; how it was run: as §3

Structure (SMILES)	MIC (Enterococcus faecalis) [µg/mL]	Dose (Rattus norvegicus [1]) [%]	Dose (Rattus norvegicus [2]) [%]	MIC (Staphylococcus aureus [3]) [µg/mL]	dose excreted at 24 h [4] [%]	MIC (Enterococcus sp.) [µg/mL]	Dose (Rattus norvegicus [5]) [%]	MIC (Enterococcus faecium) [µg/mL]	MIC (Staphylococcus aureus [6]) [µg/mL]	Dose (Rattus norvegicus [7]) [%]
CCCCCCCCSSCCCN[C@@]1(C)C[C@H](O[C@@H]2[C@@H](Oc3c4cc5cc3Oc3ccc(cc3Cl)[C@@H](O)[C@@H](NC(=O)[C@@H](CC(C)C)NC)C(=O)N[C@@H](CC(N)=O)C(=O)N[C@H]5C(=O)N[C@H]3C(=O)N[C@H](C(=O)N[C@H](C(=O)O)c5cc(O)cc(O)c5-c5cc3ccc5O)[C@H](O)c3ccc(c(Cl)c3)O4)O[C@@H](CO)[C@H](O)[C@@H]2O)O[C@H](C)[C@H]1O	3.8 (≈ 2.28 µM)	0.5	4.9	3.1 (≈ 1.86 µM)	1	1.8 (≈ 1.08 µM)	15	4.7 (≈ 2.82 µM)	0.4 (≈ 0.24 µM)	2.3
CCCCCCCCSSCCN[C@@]1(C)C[C@H](O[C@@H]2[C@@H](Oc3c4cc5cc3Oc3ccc(cc3Cl)[C@@H](O)[C@@H](NC(=O)[C@@H](CC(C)C)NC)C(=O)N[C@@H](CC(N)=O)C(=O)N[C@H]5C(=O)N[C@H]3C(=O)N[C@H](C(=O)N[C@H](C(=O)O)c5cc(O)cc(O)c5-c5cc3ccc5O)[C@H](O)c3ccc(c(Cl)c3)O4)O[C@@H](CO)[C@H](O)[C@@H]2O)O[C@H](C)[C@H]1O	4.7 (≈ 2.84 µM)			0.2 (≈ 0.121 µM)		2.4 (≈ 1.45 µM)		6.3 (≈ 3.81 µM)	0.2 (≈ 0.121 µM)	
CCCCCCCCCCCCCN[C@@]1(C)C[C@H](O[C@@H]2[C@@H](Oc3c4cc5cc3Oc3ccc(cc3Cl)[C@@H](O)[C@@H](NC(=O)[C@@H](CC(C)C)NC)C(=O)N[C@@H](CC(N)=O)C(=O)N[C@H]5C(=O)N[C@H]3C(=O)N[C@H](C(=O)N[C@H](C(=O)O)c5cc(O)cc(O)c5-c5cc3ccc5O)[C@H](O)c3ccc(c(Cl)c3)O4)O[C@@H](CO)[C@H](O)[C@@H]2O)O[C@H](C)[C@H]1O	3.8 (≈ 2.33 µM)	3.4	70	2.8 (≈ 1.72 µM)	0.4	1.6 (≈ 0.981 µM)		4.1 (≈ 2.51 µM)	1.5 (≈ 0.919 µM)	
CN[C@H](CC(C)C)C(=O)N[C@H]1C(=O)N[C@@H](CC(N)=O)C(=O)N[C@H]2C(=O)N[C@H]3C(=O)N[C@H](C(=O)N[C@H](C(=O)O)c4cc(O)cc(O)c4-c4cc3ccc4O)[C@H](O)c3ccc(c(Cl)c3)Oc3cc2cc(c3O[C@H]2O[C@@H](CO)[C@H](O)[C@H](O)[C@@H]2OC2C[C@](C)(NCCCSSCCCN[C@]3(C)C[C@@H](O[C@H]4[C@H](Oc5c6cc7cc5Oc5ccc(cc5Cl)[C@@H](O)[C@@H](NC(=O)[C@@H](CC(C)C)NC)C(=O)N[C@@H](CC(N)=O)C(=O)N[C@H]7C(=O)N[C@H]5C(=O)N[C@H](C(=O)N[C@H](C(=O)O)c7cc(O)cc(O)c7-c7cc5ccc7O)[C@H](O)c5ccc(c(Cl)c5)O6)O[C@H](CO)[C@@H](O)[C@H]4O)O[C@@H](C)[C@@H]3O)[C@H](O)[C@@H](C)O2)Oc2ccc(cc2Cl)[C@H]1O (stereo not given in full)	12.5 (≈ 4.11 µM)			6.3 (≈ 2.07 µM)		4.7 (≈ 1.54 µM)		6.3 (≈ 2.07 µM)	18.8 (≈ 6.17 µM)	
CCCCCCCCCSSCCCN[C@@]1(C)C[C@H](O[C@@H]2[C@@H](Oc3c4cc5cc3Oc3ccc(cc3Cl)[C@@H](O)[C@@H](NC(=O)[C@@H](CC(C)C)NC)C(=O)N[C@@H](CC(N)=O)C(=O)N[C@H]5C(=O)N[C@H]3C(=O)N[C@H](C(=O)N[C@H](C(=O)O)c5cc(O)cc(O)c5-c5cc3ccc5O)[C@H](O)c3ccc(c(Cl)c3)O4)O[C@@H](CO)[C@H](O)[C@@H]2O)O[C@H](C)[C@H]1O	3.6 (≈ 2.14 µM)			0.6 (≈ 0.357 µM)		1.8 (≈ 1.07 µM)		4.1 (≈ 2.44 µM)	1.2 (≈ 0.714 µM)	
CCCCCCCCCSSCCN[C@@]1(C)C[C@H](O[C@@H]2[C@@H](Oc3c4cc5cc3Oc3ccc(cc3Cl)[C@@H](O)[C@@H](NC(=O)[C@@H](CC(C)C)NC)C(=O)N[C@@H](CC(N)=O)C(=O)N[C@H]5C(=O)N[C@H]3C(=O)N[C@H](C(=O)N[C@H](C(=O)O)c5cc(O)cc(O)c5-c5cc3ccc5O)[C@H](O)c3ccc(c(Cl)c3)O4)O[C@@H](CO)[C@H](O)[C@@H]2O)O[C@H](C)[C@H]1O	3.1 (≈ 1.86 µM)			0.3 (≈ 0.18 µM)		1.2 (≈ 0.72 µM)		6.3 (≈ 3.78 µM)	0.6 (≈ 0.36 µM)	
CCCCCCCCCCSSCCNC1(C)CC(OC2C(Oc3c4cc5cc3Oc3ccc(cc3Cl)[C@@H](O)[C@@H](NC(=O)[C@@H](CC(C)C)NC)C(=O)N[C@@H](CC(N)=O)C(=O)N[C@H]5C(=O)N[C@H]3C(=O)N[C@H](C(=O)N[C@H](C(=O)O)c5cc(O)cc(O)c5-c5cc3ccc5O)[C@H](O)c3ccc(c(Cl)c3)O4)OC(O)C(O)C2O)OC(C)C1O (stereo not given in full)	3.1 (≈ 1.86 µM)			1.2 (≈ 0.72 µM)		0.6 (≈ 0.36 µM)		3.1 (≈ 1.86 µM)	2.4 (≈ 1.44 µM)	
CCCCCCCCCCNCCN[C@@]1(C)C[C@H](O[C@@H]2[C@@H](Oc3c4cc5cc3Oc3ccc(cc3Cl)[C@@H](O)[C@@H](NC(=O)[C@@H](CC(C)C)NC)C(=O)N[C@@H](CC(N)=O)C(=O)N[C@H]5C(=O)N[C@H]3C(=O)N[C@H](C(=O)N[C@H](C(=O)O)c5cc(O)cc(O)c5-c5cc3ccc5O)[C@H](O)c3ccc(c(Cl)c3)O4)O[C@@H](CO)[C@H](O)[C@@H]2O)O[C@H](C)[C@H]1O	3.6 (≈ 2.21 µM)	22	37	0.4 (≈ 0.245 µM)	16	1.8 (≈ 1.1 µM)		4.1 (≈ 2.51 µM)	0.4 (≈ 0.245 µM)	
CN[C@H](CC(C)C)C(=O)N[C@H]1C(=O)N[C@@H](CC(N)=O)C(=O)N[C@H]2C(=O)N[C@H]3C(=O)N[C@H](C(=O)N[C@H](C(=O)O)c4cc(O)cc(O)c4-c4cc3ccc4O)[C@H](O)c3ccc(c(Cl)c3)Oc3cc2cc(c3O[C@@H]2O[C@H](CO)[C@@H](O)[C@H](O)[C@H]2O[C@H]2C[C@](C)(N)[C@H](O)[C@H](C)O2)Oc2ccc(cc2Cl)[C@H]1O [VANCOMYCIN]	> 256			0.7 (≈ 0.483 µM)		> 256		> 256		
